Shown are actives, neighbours in structure and some others; about 2.7% of the full set was active somewhere.
RBBP9 inhibitor: human RBBP9 hydrolase inhibition; hit rate 0.2% among 220,000; AID 1515; inhibition, % at 7.94 µM; recombinant RBBP9, FP-Rh probe fluorescence polarization; O75884;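 active = inhibition above the campaign mean of all tested compounds plus 3 SD, cut at about 14% in these data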;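 note: plate controls were DMSO wells with RBBP9 for no effect and wells lacking RBBP9 protein for full effect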
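Assay system: recombinant human RBBP9; Reagent: Serine-hydrolase probe FP-Rh, 375 nM pre-mixing; Doses: 7.94 µM single dose, 0.794% DMSO; Incubation: 30 min then 45 min, 25 °C; Detection: fluorescence polarization (mP), excitation 525 nm, emission 598 nm; Evaluation: percent inhibition from mP, scaled between DMSO and no-protein wells.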
Wee1 degr inh: inhibitors of human Wee1 degradation | P30291 | HeLa Luc-Wee1K328M stability, luciferase luminescence; 100% = proteasome inhibitor MG132 effect | reporter increase, % at 5 µM | hit rate 1.2% among 220,000;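 active = activation above the mean of all tested compounds plus 3 SD, set per screening run, cut at about 8.8% in these data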;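 note: cells exposed to compound for 20 h before luminescence read; 0% = DMSO alone and 100% = MG132 at 30 µM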
Target sequence (P30291 whole entry K328M): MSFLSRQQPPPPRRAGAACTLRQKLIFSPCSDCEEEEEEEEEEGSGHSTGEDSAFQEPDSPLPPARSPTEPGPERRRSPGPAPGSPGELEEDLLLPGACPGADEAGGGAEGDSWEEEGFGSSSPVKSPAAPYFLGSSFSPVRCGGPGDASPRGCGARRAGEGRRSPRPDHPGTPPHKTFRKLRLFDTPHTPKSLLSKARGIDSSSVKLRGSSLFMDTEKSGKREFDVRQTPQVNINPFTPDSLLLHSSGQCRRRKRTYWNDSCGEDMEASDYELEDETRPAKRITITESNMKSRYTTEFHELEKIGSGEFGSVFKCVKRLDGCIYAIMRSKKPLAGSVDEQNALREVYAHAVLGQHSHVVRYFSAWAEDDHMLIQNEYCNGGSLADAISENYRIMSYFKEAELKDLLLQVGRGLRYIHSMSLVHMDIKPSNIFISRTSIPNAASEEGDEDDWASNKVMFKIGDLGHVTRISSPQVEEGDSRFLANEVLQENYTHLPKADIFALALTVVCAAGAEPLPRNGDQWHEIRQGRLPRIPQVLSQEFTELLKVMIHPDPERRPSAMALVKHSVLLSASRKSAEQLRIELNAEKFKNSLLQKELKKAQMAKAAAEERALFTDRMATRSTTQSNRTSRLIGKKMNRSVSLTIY
p97 inhibitor: inhibitors of human p97 ATPase | recombinant p97 ATPase, Kinase-Glo ATP luminescence, 3 h | inhibition, % at 8 µM | hit rate 0.42% among 220,000; in the data active = inhibition above about 15%;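 note: 0% = DMSO vehicle and 100% = wells lacking enzyme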
TNF necrop inh: TNF-alpha cell death inhibition in Jurkat FADD-/- cells | Jurkat FADD-/- TNF necroptosis rescue, ATP luminescence, 24 h; 0 = TNF only, 100 = no-TNF cells | hit rate 0.068% among 220,000 | AID 463075 | activation (protection from cell death), % at 10 µM;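 active = activation, meaning protection from cell death, of at least 50% relative to plate controls; inactive = activation below 50%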;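 note: necroptosis triggered by 40 ng/mL TNF-alpha added together with compound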
PfM18AAP inh: blocks P. falciparum M18 aspartyl aminopeptidase. inhibition, % at 7.35 µM. AID 1822. hit rate 1.2% among 290,000. recombinant PfM18AAP, H-Glu-NHMec fluorogenic cleavage;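 active = inhibition above the campaign mean inhibition over all tested compounds plus 3 SD, cut at about 28% in these data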;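 note: 0% = plate median of test compound wells and 100% = 2 mM ZnCl2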
zVAD death inh: L929 zVAD cell death inhibition; L929 zVAD necroptosis rescue, ATP luminescence, 24 h; with zVAD 60 µM; viability rescue, % at 10 µM; hit rate 0.38% among 220,000;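 active = activation, scaled between plate controls, above about 75%, limit read from the data; inactive = activation under that limit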;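 note: 0% = zVAD with DMSO and 100% = DMSO alone without zVAD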
RBBP9 confirm: confirmation of human RBBP9 inhibitors | shares compounds with RBBP9 inhibitor | recombinant RBBP9, FP-Rh probe fluorescence polarization | inhibition, % at 7.94 µM | hit rate 36% among 410;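 active = inhibition above the hit cutoff derived for the primary screen, cut at about 15% in these data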;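 note: 0% = RBBP9 with DMSO and 100% = wells lacking RBBP9 protein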
* = called active by the depositor; / = not tested or not shown.

SMILES	RBBP9 inhibitor	Wee1 degr inh	p97 inhibitor	TNF necrop inh	PfM18AAP inh	zVAD death inh	RBBP9 confirm
CCOC(=O)C1CCN(C(=O)CN2C(=O)C(CC)Oc3ccccc32)CC1 (centres undefined)	-3	-1	3	0	-3	3	/
Cc1c(NC(=O)CN2CCN(c3ccc([N+](=O)[O-])cc3)CC2)c(=O)n(-c2ccccc2)n1C	-1	0	5	0	-1	0	/
COc1ccc(NC(=O)Nc2ccc3c(c2)OCO3)c(C)c1	/	/	/	/	4	/	/
Cc1cccc2c(N=O)c(O)[nH]c12	24*	0	1	-2	0	-1	53*
CCOC(=O)N1CCC(NS(=O)(=O)c2cc(C(=O)OC)n(C)c2)CC1	/	/	/	/	0	/	/
COc1ccc(/C=C/C(=O)Nc2ccccc2)cc1S(=O)(=O)N1CCOCC1	37*	-3	2	-8	2	5	4
COc1ccc(S(=O)(=O)N(C(=O)c2ccco2)c2cc3sc(=O)oc3c3ccccc23)cc1	29*	-1	6	-6	7	1	9
CCc1ccccc1NC(=O)CSc1nnc(Cn2nnc3ccccc32)n1C	15*	-1	6	-1	1	1	5
O=C(CNC(=O)c1ccc(Br)cc1)NCC(=O)OCC(=O)c1ccc(F)cc1	/	/	/	/	0	/	/
CCOC(=O)C(C(=O)Nc1ccccc1)C1CCCCC1 (centres undefined)	-7	0	-4	1	3	1	/
CCN(CC)c1ccc(NC(=O)c2ccc3c(c2)c(C)c(C)n3C)cc1	30*	3	5	-2	4	50	28*
O=Nc1c(O)[nH]c2ccc(Cl)cc12	15*	-1	0	-2	4	44	29*
CCOc1ccc(S(=O)(=O)Nc2nc3ccccc3nc2Nc2ccc(N3CCOCC3)cc2)cc1	17*	1	0	2	8	21	11
Cc1ccc(Cl)cc1NC(=O)NCc1cccnc1	/	/	/	/	-8	/	/
CCOc1ccc(S(=O)(=O)Nc2cc(Sc3ncn[nH]3)c3oc(=O)sc3c2)cc1	22*	2	8	0	29*	2	20*
O=C(CCCOc1ccccc1)Nc1ccc(Cl)cn1	-6	1	-3	2	4	36	/
O=C(OC1CCCCC1=O)c1cc(Cl)ccc1[N+](=O)[O-] (centres undefined)	3	4	2	-1	7	1	/
O=c1c(-c2ccco2)[n+]([O-])c2ccccc2n1OCc1ccccc1F	15*	0	4	0	18	0	4
CCOC(=O)c1nc2sc3c(c2c(=O)[nH]1)CCC(C)C3 (centres undefined)	16*	-2	1	0	16	0	1
CCN(CC)c1ccc(C(=S)NC2CCCCC2)cc1	-5	-1	-3	2	1	28	/
O=C(NC1CCCCC1)C(c1ccccc1)N(C(=O)c1csnn1)C1CC1 (centres undefined)	/	/	/	/	2	/	/
C/C(=N\Nc1ccccn1)c1ccc(S(=O)(=O)NCc2ccco2)cc1	-4	-3	-1	2	-3	0	/
Cc1ccnc(NS(=O)(=O)c2ccc(NC(=O)CCc3ccccc3)cc2)n1	/	/	/	/	-9	/	/
COc1ccc(Nc2nc(N3CCN(S(=O)(=O)N(C)C)CC3)nc3ccccc23)cc1	/	/	/	/	11	/	/
COC(=O)C1CSc2[nH]c(=O)sc2C1c1ccc(O)c(OC)c1 (centres undefined)	14*	1	3	-2	-4	1	1
SMILES	RBBP9 inhibitor	Wee1 degr inh	p97 inhibitor	TNF necrop inh	PfM18AAP inh	zVAD death inh	RBBP9 confirm
O=C(c1ccncc1)N1CCN(S(=O)(=O)c2ccc(F)cc2)CC1	/	/	/	/	-8	/	/
O=c1[nH][nH]c(C(F)(F)F)c1C=Nc1ccccc1	1	-1	6	-2	3	0	/
COc1cc(C2C(C(=O)OC(C)C)=C(C)Nc3[nH]c(=O)[nH]c(=O)c32)ccc1O (centres undefined)	17*	2	3	-1	4	0	5
COc1cc(OC)nc(NC(=O)NS(=O)(=O)c2ccccc2Cl)n1	-5	-2	5	2	-2	1	/
O=C(CSc1nnc(NCc2ccccc2)s1)NC1CCS(=O)(=O)C1 (centres undefined)	-3	-2	-1	2	-8	0	/
COc1ccc(OC)c2c1C(=O)C(Cl)=C(Cl)C2=O	79*	6	13	-31	23	20	81*
COc1ccc(NC(=O)Nc2ccc3oc(C)nc3c2)cc1	0	3	1	1	-12	10	/
Cc1cc(C=O)c(C)n1-c1ccc(N2CCOCC2)c([N+](=O)[O-])c1	-5	-1	5	-1	5	1	/
COc1ccc2c(c1)c1ccc3c(c1n2C)C(=O)C=CC3=O	63*	8	9	-31	5	18	71*
O=[N+]([O-])c1c(NCCCO)cc(Sc2nc3ccccc3s2)c2nonc12	17*	2	6	-23	-45	1	23*
CCn1c(SCC(=O)c2ccccc2)nnc1-c1cccnc1	15*	7	3	1	-6	3	5
C/C(Cc1ccccc1)=N\NC(=O)CNC(=O)c1cccc(Cl)c1	21*	2	5	2	0	0	-3
CCCc1c(C(=O)N/N=C/c2ccco2)nnn1-c1nonc1N	/	/	/	/	3	/	/
COc1cc(C)c(-c2[nH]ncc2-c2csc(C)n2)c(O)c1	4	2	0	2	-3	-1	/
Cc1cc(O)ccc1N=Cc1c(C(F)(F)F)[nH][nH]c1=O	39*	-1	3	-6	20	0	14
COc1cc2[nH]c(=S)nc(Nc3ccc(NC(C)=O)cc3)c2cc1OC	29*	-2	6	1	25	2	52*
Cc1cc(C)c2sc(NNC(=O)c3ccc(S(=O)(=O)N4CCc5ccccc5C4)cc3)nc2c1	5	0	-1	-21	23	/	/
COc1ccc(C(=O)Nc2ccc(NC(=O)C3CC3)nc2)cc1	/	/	/	/	2	/	/
Cc1nnc(Sc2cc(NCCO)c([N+](=O)[O-])c3nonc23)s1	18*	8	4	-18	-43	2	24*
Cc1cc(C)c2c(N)c(C(=O)c3ccc(Cl)cc3)sc2n1	-1	1	9	-6	-4	0	/
CCN(CC)CCNc1ncnc2c1[nH]c1ccc(OC)cc12	0	2	3	8	12	3	/
CCOc1ccc(S(=O)(=O)N(C(=O)c2ccco2)c2cc3sc(=O)oc3c3ccccc23)cc1	30*	1	3	-3	10	1	5
C=CCOc1ccc(CNc2ccc3[nH]c(=O)[nH]c3c2)cc1OCC	18*	-1	5	0	-66	1	14*
N#Cc1ncc(C(F)(F)F)cc1Sc1ccc(N)cc1	19*	3	3	1	8	0	7

Source: PubChem
